pIC50: −log10 of the molar value.
Tests used:
Sorbitol dehydrogenase = target: T1, Sorbitol dehydrogenase (Homo sapiens, UniProt Q00796)
T1 sequence (Q00796 whole entry): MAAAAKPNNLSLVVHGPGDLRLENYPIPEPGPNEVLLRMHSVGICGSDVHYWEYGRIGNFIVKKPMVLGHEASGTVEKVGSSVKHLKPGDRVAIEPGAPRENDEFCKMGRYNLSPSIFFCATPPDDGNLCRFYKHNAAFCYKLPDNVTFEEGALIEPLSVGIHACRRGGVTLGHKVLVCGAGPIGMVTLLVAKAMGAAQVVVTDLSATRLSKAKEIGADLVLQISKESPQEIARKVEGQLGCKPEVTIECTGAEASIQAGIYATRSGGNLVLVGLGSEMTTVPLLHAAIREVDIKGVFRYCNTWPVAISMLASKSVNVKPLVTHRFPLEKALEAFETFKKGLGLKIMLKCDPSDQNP

Rattus norvegicus [1] = organism: Rattus norvegicus; assay: Concentration required for 50% prevention of sciatic nerve fructose accumulation using acute model in streptozocin (STZ)-induced diabetic rats; assay type: functional
Procedure, shortened: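 STZ diabetes was induced in male CD Sprague-Dawley rats (175-225 g) with 85 mg/kg iv (citrate, pH 4.5). Oral gavage doses were given 4, 7 and 24 h after STZ, and rats were killed at 28 h. Left sciatic nerve was extracted in 6% perchloric acid and neutralized. Fructose was assayed with FDH/resazurin for 60 min at room temperature (fluorescence). ED50 is expressed as total mg/kg/day.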

Rattus norvegicus [2] = assay: Concentration required for 50% ability to normalize elevated sciatic nerve fructose in reversal protocol using chronic model in streptozocin (STZ)-induced diabetic rats (in vivo); assay type: functional; details: in the assay text read “90% ability” for “50% ability”
Procedure, shortened: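 Diabetes was induced in male CD Sprague-Dawley rats (175-225 g) with STZ (85 mg/kg in 0.01 M citrate, pH 4.5) by tail vein. Oral gavage was given once daily from day 8 for 5 days. Rats were killed 4 h after the last dose (day 12). Left sciatic nerve fructose was measured in perchloric acid extract by FDH/resazurin fluorescence (ex 560, em 580 nm) against standards.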

Compound | pIC50 (Sorbitol dehydrogenase) | ED50 (Rattus norvegicus [1]) [mg/kg/day] | ED90 (Rattus norvegicus [2]) [mg/kg/day]
OCc1nccc(N2CCN(c3nsc4ccccc34)CC2)n1 | 7.19 |  | 
C[C@@H](O)c1nccc(N2CCN(c3nsc4ccccc34)CC2)n1 | 7.92 |  | 
C[C@@H](O)c1nccc(N2CCN(c3nc4ncccc4o3)CC2)n1 | 6.77 |  | 
C[C@@H](O)c1nccc(N2CCN(c3nc(C(F)(F)F)cc(C(F)(F)F)n3)CC2)n1 | 6.72 |  | 
OCc1nccc(N2CCN(c3nc4ccccc4o3)CC2)n1 | 6.72 |  | 
Cc1cc(CO)nc(N2CCN(c3ccnc([C@@H](C)O)n3)C[C@H]2C)n1 | 6.85 |  | 
C[C@@H](O)c1nccc(N2CCN(c3nc4ccncc4o3)[C@@H](C)C2)n1 | 7.64 |  | 
C[C@@H](O)c1nccc(N2CCN(c3cnc4ccccc4n3)[C@@H](C)C2)n1 | 7.00 |  | 
C[C@@H](O)c1nccc(N2CCN(c3ccnc(CCO)n3)CC2)n1 | 7.40 | 1 | 
C[C@@H](O)c1nccc(N2CCN(c3ccnc(CCO)n3)C[C@@H]2C)n1 | 7.23 |  | 
C[C@@H](O)c1nccc(N2CCN(c3nc4ccccc4o3)CC2)n1 | 7.46 | 12 | 
CC(C)c1cc(C(C)C)nc(N2CCN(c3ccnc([C@@H](C)O)n3)CC2)n1 | 7.14 |  | 
Cc1cc(CO)nc(N2CCN(c3ccnc([C@@H](C)O)n3)C[C@@H]2C)n1 | 7.10 |  | 2
C[C@@H]1CN(c2ccnc(CCO)n2)C[C@H](C)N1c1ccnc([C@@H](C)O)n1 | 8.00 |  | 2
Cc1cc(C)nc(N2CCN(c3ccnc(CO)n3)CC2)n1 | 7.03 |  | 
C[C@@H](O)c1nccc(N2CCN(c3nc4cccnc4o3)CC2)n1 | 7.49 | 0.5 | 
C[C@@H](O)c1nccc(N2CCN(c3nccc(-c4ccccc4)n3)CC2)n1 | 7.17 |  | 
Cc1cc(C)nc(N2CCN(c3ccnc([C@@H](C)O)n3)CC2)n1 | 7.64 | 1.3 | 
Cc1nc2ccccc2nc1N1CCN(c2ccnc([C@@H](C)O)n2)CC1 | 8.10 |  | 
Cc1cc(CO)nc(N2C[C@@H](C)N(c3ccnc([C@@H](C)O)n3)[C@@H](C)C2)n1 | 7.00 |  | 1
Cc1cc(CO)nc(N2CCN(c3ccnc([C@@H](C)O)n3)[C@H](C)C2)n1 | 6.77 |  | 
Cc1cc(CO)nc(N2CCN(c3ccnc([C@@H](C)O)n3)[C@@H](C)C2)n1 | 6.70 |  | 

Compound | pIC50 (Sorbitol dehydrogenase) | ED50 (Rattus norvegicus [1]) [mg/kg/day] | ED90 (Rattus norvegicus [2]) [mg/kg/day]
OCc1nccc(N2CCN(c3ccc4ccccc4n3)CC2)n1 | 7.06 |  | 
Cc1cc(CO)nc(N2CCN(c3ccnc([C@@H](C)O)n3)CC2)n1 | 7.70 | 0.5 | 
C[C@@H](O)c1nccc(N2CCN(c3cnc4cc(Cl)c(Cl)cc4n3)CC2)n1 | 6.92 |  | 
Cc1cc(-c2ccccc2)nc(N2CCN(c3ccnc([C@@H](C)O)n3)CC2)n1 | 6.66 |  | 
C[C@@H](O)c1nccc(N2CCN(c3noc4ccccc34)CC2)n1 | 7.43 |  | 
C[C@@H]1CN(c2cnc3ccccc3n2)C[C@H](C)N1c1ccnc([C@@H](C)O)n1 | 6.74 |  | 1
C[C@@H]1CN(c2nc3ccncc3o2)C[C@H](C)N1c1ccnc([C@@H](C)O)n1 | 6.57 |  | 
C[C@@H](O)c1nccc(N2CCN(c3nccc4ccccc34)CC2)n1 | 7.47 |  | 
Cc1cc(CO)nc(N2[C@H](C)CN(c3ccnc([C@@H](C)O)n3)C[C@@H]2C)n1 | 6.89 |  | 
Cc1ccnc(N2CCN(c3ccnc([C@@H](C)O)n3)CC2)n1 | 6.96 |  | 
C[C@@H]1CN(c2ccnc(CCO)n2)CCN1c1ccnc([C@@H](C)O)n1 | 7.92 |  | 
CCc1cc(CC)nc(N2CCN(c3ccnc([C@@H](C)O)n3)CC2)n1 | 7.10 |  | 
C[C@@H](O)c1nccc(N2CCN(c3nc4ccncc4o3)CC2)n1 | 7.62 | 0.5 | 10
OCc1nccc(N2CCN(c3ccnc(CO)n3)CC2)n1 | 6.59 |  | 
C[C@@H](O)c1nccc(N2CCN(c3nc4cnccc4o3)CC2)n1 | 7.10 |  | 
OCc1nccc(N2CCN(c3noc4ccccc34)CC2)n1 | 6.92 |  | 
OCc1nccc(N2CCN(c3nccc4ccccc34)CC2)n1 | 6.82 |  | 
Cc1cc(N2CCN(c3ccnc([C@@H](C)O)n3)CC2)nc(C)n1 | 7.51 | 5 | 
C[C@@H](O)c1nccc(N2CCN(c3cnc4ccccc4n3)CC2)n1 | 7.44 | 1 | > 20
Cc1cc(N2CCN(c3ccnc(CO)n3)CC2)nc(C)n1 | 6.85 |  | 
C[C@@H](O)c1nccc(N2CCN(c3ccc4ccccc4n3)CC2)n1 | 7.36 |  | 
CN(C)S(=O)(=O)N1CCN(c2ccnc(CO)n2)CC1 | 6.62 |  | 
